The source made the active and inactive calls. No cut-off for these calls is given here.
Key:
[1] = target: T1, Prostaglandin G/H synthase 1 (Mus musculus) (UniProt P22437); experiment: Inhibition of COX-1-mediated PGE2 production in arachidonic acid-stimulated mouse J774 cells at 10 uM incubated for 15 mins prior to arachidonic acid-challenge by radioimmunoassay; assay type: cell-based
T1 sequence (whole entry): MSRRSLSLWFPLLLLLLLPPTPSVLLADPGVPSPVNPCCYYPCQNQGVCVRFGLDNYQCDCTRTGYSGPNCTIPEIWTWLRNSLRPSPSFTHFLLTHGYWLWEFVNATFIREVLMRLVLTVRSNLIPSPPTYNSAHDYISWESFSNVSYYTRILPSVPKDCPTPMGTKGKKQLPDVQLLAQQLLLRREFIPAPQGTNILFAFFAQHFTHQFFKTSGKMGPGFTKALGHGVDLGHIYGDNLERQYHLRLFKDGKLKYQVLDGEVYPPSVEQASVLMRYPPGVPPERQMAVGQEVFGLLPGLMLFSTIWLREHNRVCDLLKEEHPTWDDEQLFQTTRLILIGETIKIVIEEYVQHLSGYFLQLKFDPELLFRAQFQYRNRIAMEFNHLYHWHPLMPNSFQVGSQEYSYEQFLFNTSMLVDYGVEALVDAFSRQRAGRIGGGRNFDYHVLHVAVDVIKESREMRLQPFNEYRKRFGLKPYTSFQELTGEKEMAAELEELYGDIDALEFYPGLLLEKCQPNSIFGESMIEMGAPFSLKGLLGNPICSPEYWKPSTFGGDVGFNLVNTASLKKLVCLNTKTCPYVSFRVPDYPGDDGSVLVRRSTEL
In short: (§1)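 J774 murine macrophages grown in DMEM with 10% FBS and allowed to adhere for 2 h at 37 °C. Where inhibition exceeded 50%, 0.01–1 μM was also tested. Supernatant PGE2 was measured by RIA as % inhibition versus control, in triplicate wells over three experiments. IC50 came from a sigmoidal variable-slope fit.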

[2] = target: T2, Prostaglandin G/H synthase 1 (Mus musculus, UniProt P22437); experiment: Inhibition of COX-1-mediated PGE2 production in arachidonic acid-stimulated mouse J774 cells incubated for 15 mins prior to arachidonic acid-challenge by radioimmunoassay; assay type: cell-based
T2 sequence (P22437 whole entry): T1 sequence (whole entry)
In short: as §1, with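 “2 h at 37 °C. Cells were pretreated with compound at 10 μM for 15 min, then given 15 μM arachidonic acid for 30 min at 37” for “2 h at 37”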

J774 = experiment: Selectivity ratio of IC50 for COX1 in mouse J774 cells to IC50 for COX2 in mouse J774 cells; assay type: cell-based
In short: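 Ratio of J774 IC50s, COX-1 over COX-2. For COX-1, cells were pretreated with compound for 15 min, then given 15 μM arachidonic acid for 30 min at 37 °C. For COX-2, cells received E. coli LPS 10 μg/mL for 24 h with compound at 0.01–10 μM. PGE2 was measured by RIA in triplicate wells over three experiments. IC50 came from a sigmoidal fit.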

Aorta [3] = experiment: Vasorelaxation activity against KCl-induced contraction in isolated Wistar rat thoracic endothelium-denulated aortic rings in the presence of guanylate cyclase inhibitor ODQ; assay type: functional, tissue-based
In short: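 Thoracic aortic rings from male Wistar rats (250–350 g), endothelium removed by rubbing; rings relaxing ≥10% to ACh 10 μM on KCl 30 mM tone were discarded. ODQ 1 μM was incubated, then rings were contracted with KCl 30 mM and given 3-fold increasing concentrations of 1 nM–10 μM.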

Aorta [4] = experiment: Vasorelaxation activity against KCl-induced contraction in isolated Wistar rat thoracic endothelium-denulated aortic rings; assay type: functional, tissue-based
In short: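 Endothelium-denuded thoracic aortic rings from male Wistar rats (250−350 g); denudation confirmed by <10% relaxation to 10 μM ACh. Rings precontracted with 30 mM KCl; compound added at 3-fold increasing concentrations, 1 nM to 10 μM. Isometric tension recorded. Emax given as % of KCl tone; pIC50 derived. Mean ± standard error of 6−10 experiments; repeated with 1 μM ODQ.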

[5] = target: T3, Prostaglandin G/H synthase 2 (Mus musculus, UniProt Q05769); experiment: Inhibition of COX-2-mediated PGE2 production in LPS-stimulated mouse J774 cells after 24 hrs by radioimmunoassay; assay type: cell-based
T3 sequence (Q05769 whole entry): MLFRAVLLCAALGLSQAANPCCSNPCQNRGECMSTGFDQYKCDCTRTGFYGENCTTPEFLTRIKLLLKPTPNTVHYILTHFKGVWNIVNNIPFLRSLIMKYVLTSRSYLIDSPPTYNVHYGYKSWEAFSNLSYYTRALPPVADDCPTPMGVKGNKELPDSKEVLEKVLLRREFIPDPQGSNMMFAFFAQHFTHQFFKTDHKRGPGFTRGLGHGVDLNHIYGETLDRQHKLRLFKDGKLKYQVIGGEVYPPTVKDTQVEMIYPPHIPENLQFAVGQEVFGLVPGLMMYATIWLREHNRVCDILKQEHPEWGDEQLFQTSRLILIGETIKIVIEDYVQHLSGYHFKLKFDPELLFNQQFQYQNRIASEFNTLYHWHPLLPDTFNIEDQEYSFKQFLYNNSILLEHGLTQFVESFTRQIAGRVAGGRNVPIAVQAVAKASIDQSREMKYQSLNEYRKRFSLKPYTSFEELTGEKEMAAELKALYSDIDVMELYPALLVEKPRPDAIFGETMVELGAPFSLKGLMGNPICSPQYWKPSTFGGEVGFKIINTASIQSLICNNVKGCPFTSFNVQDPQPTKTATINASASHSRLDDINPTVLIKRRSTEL

Rattus norvegicus [6] = experiment: Antiinflammatory activity against carrageenan-induced paw edema in Sprague-Dawley rat assessed as paw weight at 20 mg/kg, po administered 4 hrs post challenge measured after 30 mins (reference value: 62.5+/-3.1 g); assay type: functional
Rattus norvegicus [7] = experiment: Antiinflammatory activity against carrageenan-induced paw edema in Sprague-Dawley rat assessed as paw weight at 20 mg/kg, po administered 4 hrs post challenge measured after 120 mins (reference value: 62.5+/-3.1 g); assay type: functional
[8] = target: T1, Prostaglandin G/H synthase 1 (Mus musculus); experiment: Inhibition of COX-1-mediated PGE2 production in arachidonic acid-stimulated mouse J774 cells at 1 uM incubated for 15 mins prior to arachidonic acid-challenge by radioimmunoassay; assay type: cell-based; in short: as §1
Mus musculus = experiment: Analgesic activity in Swiss albino mouse abdominal constriction model assessed as reduction in acetic acid-induced writhing response for 10 mins at 20 to 40 mg/kg, po administered 30 mins prior to acetic acid-challenge measured after 5 mins relative to vehicle-treated control; assay type: functional, organism-based; conditions: Abdomen
In short: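 Male Swiss albino mice (23−25 g); 0.6% acetic acid (10 mL/kg) injected ip. Stretching movements counted for 10 min, starting 5 min after administration. Oral doses in carboxymethylcellulose (CMC) vehicle, compared with vehicle-treated mice.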

Rattus norvegicus [9] = experiment: Antiinflammatory activity against carrageenan-induced paw edema in Sprague-Dawley rat assessed as paw weight at 40 mg/kg, po administered 4 hrs post challenge measured after 120 mins (reference value: 63.2+/-3.3 g); assay type: functional
[10] = target: T1, Prostaglandin G/H synthase 1 (Mus musculus); experiment: Inhibition of COX-1-mediated PGE2 production in arachidonic acid-stimulated mouse J774 cells at 0.1 uM incubated for 15 mins prior to arachidonic acid-challenge by radioimmunoassay; assay type: cell-based; in short: as §1
Rattus norvegicus [11] = experiment: Antiinflammatory activity against carrageenan-induced paw edema in Sprague-Dawley rat assessed as paw weight at 20 mg/kg, po administered 4 hrs post challenge measured after 60 mins (reference value: 62.5+/-3.1 g); assay type: functional
Rattus norvegicus [12] = experiment: Antiinflammatory activity against carrageenan-induced paw edema in Sprague-Dawley rat assessed as paw weight at 40 mg/kg, po administered 4 hrs post challenge measured after 30 mins (reference value: 63.2+/-3.3 g); assay type: functional
Rattus norvegicus [13] = experiment: Antiinflammatory activity against carrageenan-induced paw edema in Sprague-Dawley rat assessed as paw weight at 40 mg/kg, po administered 4 hrs post challenge measured after 60 mins (reference value: 63.2+/-3.3 g); assay type: functional
Rattus norvegicus [14] = experiment: Antiinflammatory activity against carrageenan-induced edema in Sprague-Dawley rat assessed as right hind paw volume at 20 mg/kg, po administered 4 hrs post challenge measured after 60 mins; assay type: functional
In short: (§2)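 Rats received intraplantar carrageenan. Right hind paw volume was measured 4 h after the carrageenan injection and compared with saline/carrageenan-treated controls. Oral dosing in CMC vehicle; volume recorded at 60 min after treatment.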

Rattus norvegicus [15] = experiment: Antiinflammatory activity against carrageenan-induced edema in Sprague-Dawley rat assessed as right hind paw volume at 40 mg/kg, po administered 4 hrs post challenge measured after 60 mins; assay type: functional; in short: as §2

`Cc1c(CC(=O)O)cc(-c2ccc(S(C)(=O)=O)cc2)n1-c1ccccc1` showed an inhibition [1] of 0%, an IC50 [2] of over 10 µM and a Ratio IC50 (J774) of over 10.

With `CSc1ccc(-n2c(-c3ccc(S(C)(=O)=O)cc3)cc(CC(=O)OCCCO[N+](=O)[O-])c2C)cc1` the Activity (Aorta [3]) was “inactive”, the inhibition [1] was 0% and the IC50 [2] was over 10 µM. It also gave an IC50 (Aorta [4]) of over 10 µM and a Ratio IC50 (J774) of over 370.

Work on `Cc1c(CC(=O)OCCO)cc(-c2ccc(S(C)(=O)=O)cc2)n1-c1ccc(F)cc1` yielded an IC50 [5] of 0.039 µM, an inhibition [1] of 21% and an IC50 [2] of over 10 µM. The Ratio IC50 (J774) was over 256.

With `COc1ccc(-n2c(-c3ccc(S(C)(=O)=O)cc3)cc(CC(=O)OCCCO)c2C)cc1` the inhibition [1] was 27%, the IC50 [2] was over 10 µM and the Ratio IC50 (J774) was over 14.3.

`CSc1ccc(-n2c(-c3ccc(S(C)(=O)=O)cc3)cc(CC(=O)OCCCO)c2C)cc1` showed an inhibition [1] of 36%, an IC50 [2] of over 10 µM and a Ratio IC50 (J774) of over 38.5.

`Cc1c(CC(=O)OCCO)cc(-c2ccc(S(C)(=O)=O)cc2)n1-c1ccccc1` showed an IC50 [5] of 0.096 µM, an inhibition [1] of 22% and an IC50 [2] of over 10 µM. The Ratio IC50 (J774) was over 104.

`Cc1c(CC(=O)OCCCO[N+](=O)[O-])cc(-c2ccc(S(C)(=O)=O)cc2)n1-c1cccc(F)c1` was tested, and the IC50 [5] was 0.0073 µM, the Activity (Aorta [3]) was “inactive” and the inhibition [1] was 75%. The Activity (Rattus norvegicus [6]) was 43.2 g, the Activity (Rattus norvegicus [7]) was 40.7 g and the inhibition [8] was 50%. The IC50 [2] was 1.1 µM, the Activity (Mus musculus) was “inactive” and the Activity (Rattus norvegicus [9]) was 36.8 g. For the same compound, the inhibition [10] was 20%, the Activity (Rattus norvegicus [11]) was 45.1 g and the Activity (Rattus norvegicus [12]) was 45.5 g. The Activity (Rattus norvegicus [13]) was 44.9 g, the Emax (Aorta [4]) was 39% and the IC50 (Aorta [4]) was over 10 µM. It also gave an Activity (Rattus norvegicus [14]) of 2.05 mL, a Ratio IC50 (J774) of 151 and an Activity (Rattus norvegicus [15]) of 1.96 mL.

For `COc1ccc(-n2c(-c3ccc(S(C)(=O)=O)cc3)cc(CC(=O)OCCO[N+](=O)[O-])c2C)cc1`, the Activity (Aorta [3]) was “inactive”, the inhibition [1] was 55% and the inhibition [8] was 30%. The IC50 [2] was 6.4 µM, the inhibition [10] was 12% and the IC50 (Aorta [4]) was 0.178 µM. It also gave a Ratio IC50 (J774) of 37.6.

For `Cc1c(CC(=O)OCCO[N+](=O)[O-])cc(-c2ccc(S(C)(=O)=O)cc2)n1-c1ccccc1`, the Activity (Aorta [3]) was “inactive”, the inhibition [1] was 19% and the IC50 [2] was over 10 µM. For the same compound, the Emax (Aorta [4]) was 65%, the IC50 (Aorta [4]) was 1.74 µM and the Ratio IC50 (J774) was over 233.

Compound `CSc1ccc(-n2c(-c3ccc(S(C)(=O)=O)cc3)cc(CC(=O)OCCO)c2C)cc1` has an inhibition [1] of 62%, an inhibition [8] of 40% and an IC50 [2] of 3.18 µM. For the same compound, the inhibition [10] was 11% and the Ratio IC50 (J774) was 37.4.

— ChEMBL document CHEMBL1938239, “Novel analgesic/anti-inflammatory agents: diarylpyrrole acetic esters endowed with nitric oxide releasing properties” (J Med Chem, 2011)
